Laboratory results as given in ChEMBL document CHEMBL2311383, “Discovery of piperazin-1-ylpyridazine-based potent and selective stearoyl-CoA desaturase-1 inhibitors for the treatment of obesity and metabolic syndrome” (J Med Chem, 2013).
Calls of active or inactive are those of the source. No cut-off for these calls is given here.

Assays:
Rattus norvegicus [1] = assay: In vivo inhibition of SCD1 in Zucker-Fatty rat assessed as reduction of C18 plasma desaturation index at 1 mg/kg, po bid administered for 15 weeks; format: functional; conditions: 2520 h
How it was run: (§1)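 Plasma from Zucker fatty rats after 15 weeks oral 1 mg/kg twice daily. Lipids extracted by modified Folch, classes separated by TLC, hydrolyzed, derivatized and analyzed by GC against an internal standard. Desaturation index is the […] ratio for C16 and C18; n = 12, mean ± SEM.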

[2] = Oral bioavailability in Lewis rat at 10 mg/kg; format: ADME, organism-based; conditions: in vivo
How it was run: (§2)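 Lewis rats, IV 3 mg/kg and PO 10 mg/kg unless otherwise stated (some at PO 5 mg/kg, IV 1 mg/kg, or IV 1/PO 2 mg/kg). At least two rats IV, three rats PO, averaged. Plasma t1/2 (h), AUC 0–∞ (μM·h), Vss (L/kg), clearance ((L/h)/kg), Cmax (μM), Tmax (h), oral bioavailability (%).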

Rattus norvegicus [3] = assay: Antiobesity activity in Zucker-Fatty rat assessed as reduction in fat mass at 1 mg/kg, po bid administered for 15 weeks; format: functional; set-up: scale not given: the % may be the effect or the level left
How it was run: (§3)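 Male Zucker fa/fa rats, 20 weeks old, chow ad libitum, 24 per group. Dosed orally twice daily (10 a.m., 4 p.m.) at 1 mg/kg for 15 weeks, suspended in 1% CMC/0.1% Tween 20/10% propylene glycol/water; vehicle controls. Body weight taken daily, change from day 0 over 12 weeks. At end: epididymal, retroperitoneal and mesenteric fat pads weighed; DEXA of carcass BMC, lean and fat mass; fat % = FM/(BMC+LM+FM); n = 12, mean ± SEM.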

Rattus norvegicus [4] = assay: Antiobesity activity in Zucker-Fatty rat assessed as reduction in body fat percentage at 1 mg/kg, po bid administered for 15 weeks relative to vehicle-treated control; format: functional; set-up: scale not given: the % may be the effect or the level left; how it was run: as §3
[5] = Half life in Lewis rat at 1 mg/kg, iv; format: ADME, organism-based; set-up: dose 1 mg/kg, route intravenous; conditions: in vivo; how it was run: as §2
[6] = Clearance in Lewis rat at 1 mg/kg, iv; format: ADME, organism-based; set-up: dose 1 mg/kg, route intravenous; conditions: in vivo; how it was run: as §2
Rattus norvegicus [7] = assay: Antiobesity activity in Zucker-Fatty rat assessed as reduction in bone mineral content at 1 mg/kg, po bid administered for 15 weeks; format: functional, organism-based; set-up: dose 1 mg/kg; how it was run: as §3
[8] = target: Acyl-CoA 6-desaturase (Rattus norvegicus) (UniProt Q9Z122); assay: Inhibition of delta6 desaturase in Sprague-Dawley rat liver microsome using cis,cis-9,12-octadecadienoic acid substrate at 10 uM
[9] = Metabolic stability in rat liver microsome after 30 mins by LC/MS/MS analysis; format: ADME; conditions: liver microsomes, read-out: Stability
How it was run: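 Compound incubated 30 min with rat liver microsomes; percent parent remaining by LC/MS/MS.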

Rattus norvegicus [10] = assay: In vivo inhibition of SCD1 in po dosed Lewis rat liver microsome after 4 hrs; format: functional
How it was run: (§4)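 Lewis rats fed high-carbohydrate diet for one week, fasted 4 h, then dosed orally (0.1–1 mg/kg in 0.2% Tween 20/1% CMC; n = 4), killed 4 h later; ip arm 15 mg/kg once daily for two days. Liver microsomes prepared, SCD1 activity measured by tritiated water release from [9,10-3H]stearoyl-CoA. Mean ± SD of at least four rats.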

Rattus norvegicus [11] = assay: In vivo inhibition of SCD1 in Zucker-Fatty rat assessed as reduction of C16 plasma desaturation index at 1 mg/kg, po bid administered for 15 weeks; format: functional; conditions: 2520 h; how it was run: as §1
[12] = Apparent permeability from apical to basolateral side in human Caco2 cells; format: ADME, cell-based; conditions: Caco-2
How it was run: (§5)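 Caco-2 monolayers; apparent permeability a-to-b and b-to-a reported in 10⁻⁶ cm/s.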

Rattus norvegicus [13] = assay: Antiobesity activity in Zucker-Fatty rat assessed as reduction in total body weight at 1 mg/kg, po bid administered upto 12 weeks relative to vehicle-treated control; format: functional; set-up: scale not given: the % may be the effect or the level left; how it was run: as §3
[14] = target: Acyl-CoA (8-3)-desaturase (Rattus norvegicus) (UniProt Q920R3); assay: Inhibition of delta5 desaturase in Sprague-Dawley rat liver microsome at 10 uM; format: microsomes
[15] = Cmax in Lewis rat at 10 mg/kg, po; format: ADME, organism-based; set-up: dose 10 mg/kg, route oral; conditions: in vivo; how it was run: as §2
Acyl-CoA desaturase 1 = target: T1, Acyl-CoA desaturase 1 (Mus musculus, UniProt P13516); assay: Inhibition of SCD1 in ICR mouse liver microsome using [9,10 3H]- stearoyl-Coenzyme A substrate assessed as decreased production of tritiated water after 20 min by scintillation counting analysis
T1 sequence (P13516 whole entry): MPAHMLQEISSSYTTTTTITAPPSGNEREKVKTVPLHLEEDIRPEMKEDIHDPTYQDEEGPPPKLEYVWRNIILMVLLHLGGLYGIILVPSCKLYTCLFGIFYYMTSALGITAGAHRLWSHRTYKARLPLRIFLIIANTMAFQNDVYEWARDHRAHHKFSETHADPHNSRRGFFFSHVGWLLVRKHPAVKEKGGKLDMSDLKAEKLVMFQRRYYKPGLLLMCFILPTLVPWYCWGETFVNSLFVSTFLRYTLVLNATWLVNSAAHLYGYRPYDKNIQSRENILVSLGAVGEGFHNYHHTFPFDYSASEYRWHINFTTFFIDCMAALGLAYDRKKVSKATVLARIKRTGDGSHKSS

[16] = Tmax in Lewis rat at 10 mg/kg, po; format: ADME, organism-based; set-up: dose 10 mg/kg, route oral; conditions: in vivo; how it was run: as §2
Rattus norvegicus [17] = assay: In vivo inhibition of SCD1 in Lewis rat liver microsome at 15 mg/kg, ip administered qd for 2 days; format: functional; conditions: 48 h, route intraperitoneal; how it was run: as §4
Rattus norvegicus [18] = assay: Antiobesity activity in Zucker-Fatty rat assessed as reduction in lean mass at 1 mg/kg, po bid administered for 15 weeks; format: functional, organism-based; set-up: dose 1 mg/kg; how it was run: as §3
[19] = Apparent permeability from basolateral to apical side in human Caco2 cells; format: ADME, cell-based; conditions: Caco-2; how it was run: as §5
Rattus norvegicus [20] = assay: Antiobesity activity in Zucker-Fatty rat assessed as reduction in combined visceral fat weight at 1 mg/kg, po bid administered for 15 weeks relative to vehicle-treated control; format: functional; set-up: scale not given: the % may be the effect or the level left; how it was run: as §3
Rattus norvegicus [21] = assay: In vivo inhibition of SCD1 in po dosed Lewis rat liver microsome at 0.1 to 1 mg/kg after 4 hrs; format: functional, organism-based; how it was run: as §4
[22] = Volume of distribution at steady state in Lewis rat at 1 mg/kg, iv; format: ADME, organism-based; set-up: dose 1 mg/kg, route intravenous; conditions: in vivo, read-out: Vdss; how it was run: as §2
Stearoyl-CoA desaturase = target: T2, Stearoyl-CoA desaturase (Homo sapiens, UniProt O00767); assay: Inhibition of SCD1 in human HepG2 cells using [14C]-stearate substrate assessed as decreased production of [14C]-oleic acid after 24 hrs; format: cell-based
T2 sequence (O00767 whole entry): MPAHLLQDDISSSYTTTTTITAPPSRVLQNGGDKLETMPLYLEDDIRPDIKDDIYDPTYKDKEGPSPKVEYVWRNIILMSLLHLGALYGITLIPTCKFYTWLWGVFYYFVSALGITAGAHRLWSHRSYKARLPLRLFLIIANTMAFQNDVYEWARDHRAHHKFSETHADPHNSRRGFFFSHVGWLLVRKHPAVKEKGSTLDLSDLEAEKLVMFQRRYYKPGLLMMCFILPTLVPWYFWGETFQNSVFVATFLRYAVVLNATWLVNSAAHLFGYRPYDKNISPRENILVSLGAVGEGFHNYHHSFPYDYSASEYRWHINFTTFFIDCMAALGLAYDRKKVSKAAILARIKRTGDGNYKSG

Rattus norvegicus [23] = assay: In vivo inhibition of SCD1 in Lewis rat liver microsome at 1 mg/kg, po after 4 hrs
[24] = Half life in Lewis rat at 3 mg/kg, iv; format: ADME, organism-based; set-up: dose 3 mg/kg, route intravenous; conditions: in vivo; how it was run: as §2
[25] = Clearance in Lewis rat at 3 mg/kg, iv; format: ADME, organism-based; set-up: dose 3 mg/kg, route intravenous; conditions: in vivo; how it was run: as §2
[26] = Volume of distribution at steady state in Lewis rat at 3 mg/kg, iv; format: ADME, organism-based; set-up: dose 3 mg/kg, route intravenous; conditions: in vivo, read-out: Vdss; how it was run: as §2
[27] = Tmax in Lewis rat at 2 mg/kg, po; format: ADME, organism-based; set-up: dose 2 mg/kg, route oral; conditions: in vivo; how it was run: as §2
[28] = AUC (0 to infinity) in Lewis rat at 2 mg/kg, po; format: ADME, organism-based; set-up: time infinity, dose 2 mg/kg, route oral; conditions: plasma; how it was run: as §2
[29] = AUC (0 to infinity) in Lewis rat at 1 mg/kg, iv; format: ADME, organism-based; set-up: time infinity, dose 1 mg/kg, route intravenous; conditions: plasma; how it was run: as §2
[30] = Oral bioavailability in Lewis rat at 2 mg/kg; format: ADME, organism-based; conditions: in vivo; how it was run: as §2
[31] = Cmax in Lewis rat at 2 mg/kg, po; format: ADME, organism-based; set-up: dose 2 mg/kg, route oral; conditions: in vivo; how it was run: as §2

Acyl-CoA 6-desaturase (Rattus norvegicus), sequence (Q9Z122 whole entry, looked up): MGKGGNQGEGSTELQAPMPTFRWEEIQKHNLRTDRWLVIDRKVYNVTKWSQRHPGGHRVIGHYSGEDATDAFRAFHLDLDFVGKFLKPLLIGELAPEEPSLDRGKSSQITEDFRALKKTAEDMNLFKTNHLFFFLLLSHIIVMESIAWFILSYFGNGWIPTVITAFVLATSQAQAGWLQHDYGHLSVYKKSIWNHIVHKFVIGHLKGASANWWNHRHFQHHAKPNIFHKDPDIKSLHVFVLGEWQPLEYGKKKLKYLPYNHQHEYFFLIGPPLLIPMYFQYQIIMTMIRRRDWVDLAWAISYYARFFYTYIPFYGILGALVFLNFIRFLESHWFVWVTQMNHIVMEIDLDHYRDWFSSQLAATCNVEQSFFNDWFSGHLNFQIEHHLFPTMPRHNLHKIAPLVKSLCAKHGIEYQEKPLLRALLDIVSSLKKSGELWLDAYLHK
Acyl-CoA (8-3)-desaturase (Rattus norvegicus), sequence (Q920R3 whole entry, looked up): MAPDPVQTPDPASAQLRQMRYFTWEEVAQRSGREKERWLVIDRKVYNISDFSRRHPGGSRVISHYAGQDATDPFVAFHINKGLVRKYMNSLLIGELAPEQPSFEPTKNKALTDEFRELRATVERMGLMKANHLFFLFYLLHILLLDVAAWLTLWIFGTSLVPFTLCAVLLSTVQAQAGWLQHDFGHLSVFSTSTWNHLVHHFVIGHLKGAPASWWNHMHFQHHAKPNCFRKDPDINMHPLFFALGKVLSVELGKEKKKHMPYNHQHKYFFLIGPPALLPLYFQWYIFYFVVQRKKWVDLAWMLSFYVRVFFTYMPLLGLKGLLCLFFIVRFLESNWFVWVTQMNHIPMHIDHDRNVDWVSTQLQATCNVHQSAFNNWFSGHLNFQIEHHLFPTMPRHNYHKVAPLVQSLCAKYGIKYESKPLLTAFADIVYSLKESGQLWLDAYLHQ

Row | SMILES | inhibition [8] | remaining at 0.5 h [9] | Papp A→B [12] | inhibition [14] | IC50 (Acyl-CoA desaturase 1) | inhibition in vivo at 15 mg/kg (Rattus norvegicus [17]) | Papp B→A [19] | IC50 (Stearoyl-CoA desaturase) | also measured
1 | O=C(NCCC1CC1)c1ccc(N2CCN(C(=O)c3cc(F)ccc3C(F)(F)F)CC2)nn1 | inactive | 74% | 30 ×10⁻⁶ cm/s | inactive | 14 nM | > 60% | 30 ×10⁻⁶ cm/s |  | inhibition in vivo at 1 mg/kg (Rattus norvegicus [1]): 61%; bioavailability [2]: 49%; Activity (Rattus norvegicus [3]): 20%; Activity (Rattus norvegicus [4]): 9%; half-life [5]: 1.6 h; clearance [6]: 21.7 mL/min/kg; Activity (Rattus norvegicus [7]): inactive; ED50 (Rattus norvegicus [10]): 0.8 mg/kg; inhibition in vivo at 1 mg/kg (Rattus norvegicus [11]): 73%; Activity (Rattus norvegicus [13]): 36%; Cmax [15]: 900 nM; Tmax [16]: 3.3 h; Activity (Rattus norvegicus [18]): inactive; Activity (Rattus norvegicus [20]): 24%; inhibition (Rattus norvegicus [21]): Dose-dependent effect; Vd [22]: 2.7 L/kg
2 | CC(C(=O)N1CCN(c2ccc(C(=O)NCCC3CC3)nn2)CC1)(C(F)(F)F)C(F)(F)F | inactive |  |  | inactive | 113 nM |  |  | 119 nM | 
3 | O=C(NCCC1CC1)c1ccc(N2CCN(C(=O)c3cc(F)ccc3Cl)CC2)nn1 | inactive | 66% | 28 ×10⁻⁶ cm/s | inactive | 62 nM |  | 29 ×10⁻⁶ cm/s | 192 nM | 
4 | O=C(Nc1ccc(Cl)cc1)c1ccc(N2CCN(C(=O)c3ccccc3C(F)(F)F)CC2)nn1 | inactive | 65% | 2 ×10⁻⁶ cm/s | inactive | 7 nM |  | 2 ×10⁻⁶ cm/s |  | inhibition (Rattus norvegicus [23]): Active
5 | Cc1cc(C(=O)N2CCN(c3ccc(C(=O)NCCC4CC4)nn3)CC2)c(C(F)(F)F)o1 | inactive | 36% | 21 ×10⁻⁶ cm/s | inactive | 72 nM | < 30% | 21 ×10⁻⁶ cm/s | 62 nM | 
6 | O=C(NCCC1CC1)c1ccc(N2CCN(C(=O)c3cnc(Cl)nc3C(F)(F)F)CC2)nn1 | inactive |  |  | inactive | 321 nM |  |  | 5870 nM | 
7 | O=C(NCCC1CC1)c1ccc(N2CCN(C(=O)c3cc(Cl)ccc3Cl)CC2)nn1 | inactive |  |  | inactive | 34 nM |  |  | 101 nM | 
8 | O=C(NCCC1CC1)c1ccc(N2CCN(C(=O)c3cc(Cl)ccc3C(F)(F)F)CC2)nn1 | inactive | 69% | 32 ×10⁻⁶ cm/s | inactive | 12 nM | > 60% | 30 ×10⁻⁶ cm/s |  | bioavailability [2]: 30%; half-life [24]: 1.8 h; Cmax [15]: 500 nM; clearance [25]: 14.3 mL/min/kg; Vd [26]: 1.6 L/kg; Tmax [16]: 2.3 h
9 | O=C(CNC(=O)c1ccc(N2CCN(C(=O)c3ccccc3C(F)(F)F)CC2)nn1)c1ccccc1 | inactive | 63% | 22 ×10⁻⁶ cm/s | inactive | 42 nM | > 60% | 23 ×10⁻⁶ cm/s |  | bioavailability [2]: 42%; half-life [24]: 1.8 h; Cmax [15]: 1900 nM; clearance [25]: 4.67 mL/min/kg; Vd [26]: 0.7 L/kg; Tmax [16]: 3.3 h
10 | O=C(NCCC1CC1)c1ccc(N2CCN(C(=O)c3ccoc3C(F)(F)F)CC2)nn1 | inactive |  |  | inactive |  |  |  | 290 nM | 
11 | O=C(Nc1nc2ccccc2[nH]1)c1ccc(N2CCN(C(=O)c3ccccc3C(F)(F)F)CC2)nn1 | inactive | 92% | 25 ×10⁻⁶ cm/s | inactive | 11 nM | < 30% | 23 ×10⁻⁶ cm/s |  | half-life [5]: 1.1 h; clearance [6]: 21.7 mL/min/kg; Tmax [27]: 0.5 h; AUC(0-inf) [28]: 0.6 µM·h; AUC(0-inf) [29]: 1.6 µM·h; bioavailability [30]: 19%; Cmax [31]: 70 nM; Vd [22]: 1.8 L/kg
